Test results taken from PubChem BioAssay.
Activity calls are given as the source filed them.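 Rule for the calls, unless noted: active = visually confirmed hit in the image check and inhibition above 20%; inconclusive = visually confirmed hit but inhibition not above 20%; inactive = no visual hit in the image check.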

Assays:
[1] = inhibitors of TNFa-induced NFkB p65 translocation, primary screen, imaging, HUVEC, MLSMR starter and 10KST1 sets (AID 438;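 active = inhibition above 20% together with a positive visual image hit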;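 note: compound added about 3h40 before a 20 min TNFalpha stimulation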;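 for inhibition: signal is the nuclear over cytoplasmic p65 intensity ratio per well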); details: HUVEC TNFa-induced p65 nuclear translocation; cell count: measured here: nuclei count (cytotoxicity indicator), at 2.08 µM; inhibition: at 2 µM, stronger effect = higher value, 0% TNFa-plus-vehicle, 100% no-TNFa wells
[2] = reduction of polyQ htt aggregates in cells – imaging, exon1htt(103Q)mCFP cells, high-content imaging, primary screen (AID 483;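 active = visual image review flags a hit and inhibition of aggregation exceeds 20%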;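 note: compound exposure lasted 3 days before fixation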;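 for nuclei count: percent of the per-plate median nuclei count of sample wells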); details: exon1htt(103Q)mCFP cell line, aggregate imaging, at 2 µM; inhibition of aggregation: stronger effect = higher value; nuclei count: measured here: cell count, toxicity
[3] = endothelial E-selectin expression blockers – imaging, HUVEC, immunofluorescence, MLSMR starter and 10KST1 sets, primary screen (AID 487); details: HUVEC TNFalpha-induced E-selectin immunofluorescence imaging, at 2 µM; inhibition: stronger effect = higher value; nuclei count: measured here: cell number, toxicity;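 for inhibition: signal is fraction of cell area covered by stained E-selectin grains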;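 for nuclei count: 100% = median nuclei count of all wells on the same plate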
[4] = biological target: Voltage-gated potassium channel subunit beta-2 (Rattus norvegicus) (UniProt P62483); experiment: inhibitors of rat Kvbeta2 reductase activity – biochemical, NADPH fluorescence, primary screen (AID 622;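 active = fluorescence slope higher than the sample average by over 3 SD, cut at about -0.22 in these data, passing the limit was not always enough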;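 note: slope of raw intensity against log time taken from 70 to 1610 s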); details: recombinant KvBeta, 4-cyanobenzaldehyde reduction, at 10 µM, stronger effect = higher value
[5] = biological target: Voltage-gated potassium channel subunit beta-2 (Rattus norvegicus) (UniProt P62483); experiment: enhancers of rat Kvbeta2 NADPH turnover – biochemical, NADPH fluorescence, primary screen (AID 623;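 active = NADPH fluorescence slope more negative than the mean of all samples by about 3 SD, 99.7% confidence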;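 note: fluorescence intensity change per second fitted from 20 to 320 s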); details: Recombinant KvBeta, NADPH fluorescence decrease slope, 10 min; at 10 µM; stronger effect = lower value
[6] = biological target: Muscarinic acetylcholine receptor M4 (Homo sapiens) (UniProt P08173); experiment: M4-linked GIRK flux change, two-sided – cell-based, HEK293 M4/GIRK, thallium flux, BTC-AM, M4 allosteric agonist project, primary screen (AID 625;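 active = fluorescence slope after compound addition differing from the mean of all tested samples at 99.7% confidence, mostly higher but some lower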;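 note: thallium influx through GIRK channels coupled to M4 in HEK293 cells with BTC-AM dye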); details: at 10 µM, actives lie on both sides
Summary of the method: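 Assay system: HEK293 cells with M4 receptor and GIRK channels / Controls: carbachol and DMSO controls / Schedule: 1 h dye loading, 2 min kinetic read / Technique: kinetic fluorescence with BTC-AM dye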

[7] = blockers of RIG-like receptor reporter activation – cell-based, Sendai virus stimulus, luciferase, 10K MLSCN set, TLR/RLR signaling modifier project, primary screen (AID 602276;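 active = inhibition at or above 50% at 10 µM; inactive = inhibition below 50%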;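 note: firefly luciferase from ISG56 promoter only with Renilla not read in this screen; 0% = Sendai virus plus DMSO and 100% = medium plus DMSO without virus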); details: HEK293 RL24 IRF3 luciferase reporter, at 10 µM, stronger effect = higher value
[8] = TLR3 IRF3 reporter activation blockers – cell-based, poly I:C stimulus, luciferase, 10K MLSCN set, primary screen (AID 602277;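 active = inhibition of the reporter signal at or above 50%; inactive = inhibition below 50%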); details: HEK293-TLR3 RL24 IRF3 luciferase reporter, at 10 µM, stronger effect = higher value

Sequence of Voltage-gated potassium channel subunit beta-2 (Rattus norvegicus) (P62483 whole entry, looked up): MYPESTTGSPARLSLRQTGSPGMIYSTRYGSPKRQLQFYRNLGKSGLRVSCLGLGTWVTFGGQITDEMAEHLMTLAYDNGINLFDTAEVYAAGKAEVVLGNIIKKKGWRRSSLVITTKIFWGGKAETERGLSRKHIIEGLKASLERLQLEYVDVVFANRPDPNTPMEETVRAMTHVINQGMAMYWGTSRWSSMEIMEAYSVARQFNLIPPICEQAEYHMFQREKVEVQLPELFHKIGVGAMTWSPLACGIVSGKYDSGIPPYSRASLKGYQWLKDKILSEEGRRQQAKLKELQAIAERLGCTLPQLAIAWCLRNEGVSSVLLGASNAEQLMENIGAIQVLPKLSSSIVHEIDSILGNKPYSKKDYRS
Sequence of Muscarinic acetylcholine receptor M4 (Homo sapiens) (P08173 whole entry, looked up): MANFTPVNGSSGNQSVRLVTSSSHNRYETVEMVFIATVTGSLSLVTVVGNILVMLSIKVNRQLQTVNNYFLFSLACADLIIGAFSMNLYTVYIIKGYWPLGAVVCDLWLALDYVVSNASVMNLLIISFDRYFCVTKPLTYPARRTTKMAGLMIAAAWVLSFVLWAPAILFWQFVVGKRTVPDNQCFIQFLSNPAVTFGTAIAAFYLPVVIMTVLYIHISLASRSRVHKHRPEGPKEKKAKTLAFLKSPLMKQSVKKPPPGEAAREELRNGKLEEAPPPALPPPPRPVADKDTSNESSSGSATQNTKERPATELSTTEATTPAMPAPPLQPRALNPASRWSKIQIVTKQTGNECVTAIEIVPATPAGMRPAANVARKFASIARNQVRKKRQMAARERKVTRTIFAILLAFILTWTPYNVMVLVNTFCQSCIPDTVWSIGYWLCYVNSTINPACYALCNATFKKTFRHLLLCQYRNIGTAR

| SMILES | cell count [1] | inhibition [1] | inhibition of aggregation [2] | nuclei count [2] [%] | inhibition [3] | nuclei count [3] [%] | fluorescence slope [4] | NADPH fluorescence slope [5] | fluorescence slope [6] | inhibition [7] | inhibition [8] |
| --- | --- | --- | --- | --- | --- | --- | --- | --- | --- | --- | --- |
| C=C(c1ccc(O)cc1)c1ccc(O)cc1 | 447 | -0.5% (inactive) | -1.6% (inactive) | 123 | -75% (inactive) | 205 | -0.37 (inactive) | 1.7e-05 (inactive) | 0.00598 (inactive) | 13.9% (inactive) | 16.6% (inactive) |
| Cc1ccccc1OCCN1C(=O)NC2(CCc3ccccc32)C1=O (centres undefined) | 414 | -18.4% (inactive) | 8.4% (inactive) | 94.7 | 8.5% (inactive) | 99.4 | -0.297 (inactive) | -1.6e-05 (inactive) | 0.00542 (inactive) | 12% (inactive) | 4.56% (inactive) |
| CN1C(=O)NC(NC(=O)C2CCCCC2)(C(F)(F)F)C1=O (centres undefined) | 650 | 1.4% (inactive) | 0.6% (inactive) | 97.1 | 3.3% (inactive) | 99.5 | -0.579 (inactive) | -2.4e-05 (inactive) | 0.0049 (inactive) | 17% (inactive) | 17.5% (inactive) |
| COC(=O)c1[nH]c2c(c1C)C(=O)CC(c1cccs1)C2 (centres undefined) | 315 | 4.5% (inactive) | -123% (inactive) | 2 | -126% (inactive) | 134 | -0.473 (inactive) | -2.2e-05 (inactive) | 0.00476 (inactive) | 34.9% (inactive) | 79.5% (active) |
| Cc1nc(NC2=NCN(CCCN3CCOCC3)CN2)nc2c(C)cccc12 | 552 | 12.1% (inactive) | 0.1% (inactive) | 73.7 | 35.4% (inactive) | 97.1 | -0.571 (inactive) | -6.5e-05 (inactive) | 0.00567 (inactive) | 26.7% (inactive) | 31.4% (inactive) |
| Cc1ccccc1-c1noc(N)c1C#N | 515 | 5.3% (inactive) | -0.5% (inactive) | 95.2 | 4.6% (inactive) | 103 | -0.317 (inactive) | -2.3e-05 (inactive) | 0.00617 (inactive) | 12.5% (inactive) | -2.11% (inactive) |
| CCC(=O)/C=C1\Sc2ccc(OC)cc2N1CCO | 626 | 2.4% (inactive) | -1.7% (inactive) | 93.6 | -28.2% (inactive) | 85.1 | -0.577 (inactive) | -3.8e-05 (inactive) | 0.0067 (inactive) | 21.2% (inactive) | 9.17% (inactive) |
| CSc1nnc2c3ccccc3n(Cc3ccccc3)c2n1 | 295 | -0.5% (inactive) | 3.5% (inactive) | 92.5 | 30.6% (inactive) | 86.1 | -0.45 (inactive) | -4.8e-05 (inactive) | 0.00511 (inactive) | 19.7% (inactive) | 17% (inactive) |
| CCN(CCCNC(=O)c1cn(CC)c2ccc(S(=O)(=O)N(C)C)cc2c1=O)c1cccc(C)c1 | 587 | -12.9% (inactive) | 23.2% (inactive) | 106 | -62.7% (inactive) | 116 | -0.475 (inactive) | 8.6e-05 (inactive) | 0.00589 (inactive) | 5.55% (inactive) | 3.96% (inactive) |
| COc1cc(CC(=O)Nc2ncc(C)s2)cc(OC)c1OC | 524 | -6.7% (inactive) | 20.3% (inactive) | 78.3 | -68.3% (inactive) | 113 | -0.501 (inactive) | 7.8e-05 (inactive) | 0.00592 (inactive) | 19.3% (inactive) | 18.5% (inactive) |
| O=C(CN1C(=O)c2ccccc2C1=O)NCC1COc2ccccc2O1 (centres undefined) | 403 | -0.8% (inactive) | 12.6% (inactive) | 101 | 50.3% (inactive) | 75.3 | -0.477 (inactive) | 9.2e-05 (inactive) | 0.00703 (inactive) | -12.5% (inactive) | -10.2% (inactive) |
| CCOc1ccc(CN2CCN(c3cc(C)nc4c5c(C)cc(C)nc5nn34)CC2)cc1 | 361 | -7.1% (inactive) | 5% (inactive) | 108 | 1.9% (inactive) | 114 | -0.385 (inactive) | 1.9e-05 (inactive) | 0.00419 (inactive) | 11.7% (inactive) | 22.8% (inactive) |
| CCN1CCN(CCCNC(=O)c2cn(CCOC)c(=O)c3c2c2ccccc2n3C)CC1 | 451 | -6.3% (inactive) | 5.8% (inactive) | 103 | -2.9% (inactive) | 106 | -0.569 (inactive) | -1.9e-06 (inactive) | 0.00513 (inactive) | -6.82% (inactive) | 0.455% (inactive) |
| CCCC(=O)Nc1ccc(OCC(=O)OC)cc1 | 402 | -15.4% (inactive) | 5.1% (inactive) | 98.2 | 8% (inactive) | 84.9 | -0.439 (inactive) | -1.2e-05 (inactive) | 0.00585 (inactive) | 11% (inactive) | 21.9% (inactive) |
